Values after ≈ are worked out from the molar mass of the structure shown. Active and inactive are the calls of the source. No cut-off for these calls is given here.
System: Staphylococcus aureus
Assay: Antimicrobial activity against Staphylococcus aureus IFO 3060 at 200 ug/8 mm disk after 24 hrs by agar disk diffusion method
Assay type: functional
Details: not given
How it was run: (§1)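 Agar disc diffusion on Mueller-Hinton agar: 8 mm filter paper discs moistened with compound in DMSO (200 per disc) placed on plates pre-inoculated with each organism; incubated at 37 °C; growth inhibition zone diameter read after 24 h for bacteria, 48 h for C. albicans.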

Compound	growth inhibition (GI)	GI
S=c1sc(C23CC4CC(CC(C4)C2)C3)nn1Cc1ccc(Cl)cc1	inactive	–
O=c1[nH]nc(C23CC4CC(CC(C4)C2)C3)s1	inactive	–
CN1CCN(Cn2nc(C34CC5CC(CC(C5)C3)C4)sc2=S)CC1	–	13 mm
O=[N+]([O-])c1ccc(Cn2nc(C34CC5CC(CC(C5)C3)C4)sc2=S)cc1	inactive	–
S=c1sc(C23CC4CC(CC(C4)C2)C3)nn1CN1CCN(c2ccccc2)CC1	inactive	–
S=c1[nH]nc(C23CC4CC(CC(C4)C2)C3)s1	–	13 mm
Fc1ccc(Cn2nc(C34CC5CC(CC(C5)C3)C4)sc2=S)cc1	inactive	–
S=C(Nc1ccc(Cl)cc1)Nc1nnc(C23CC4CC(CC(C4)C2)C3)s1	–	15 mm

System: Candida albicans
Assay: Antimicrobial activity against Candida albicans IFO 0583 at 100 ug/8 mm disk after 48 hrs by agar disk diffusion method
Assay type: functional
Details: not given
How it was run: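 Reference antifungal applied at 100 per 8 mm disc on Mueller-Hinton agar pre-inoculated with C. albicans; 37 °C incubation; inhibition zone diameter measured at 48 h.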

Compound	GI
Clc1ccccc1C(c1ccccc1)(c1ccccc1)n1ccnc1 [CLOTRIMAZOLE]	21 mm

System: Pseudomonas aeruginosa
Assay: Antimicrobial activity against Pseudomonas aeruginosa IFO 3448 after 24 hrs
Assay type: functional
Details: IFO 3448, 24 h
How it was run: (§2)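 MIC by two-fold serial dilution in wells inoculated with 10^6 CFU/mL of each organism; incubated at 36 °C for 24 h (bacteria); MIC taken as lowest concentration giving no visible growth by unaided eye.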

Compound	MIC
S=c1[nH]nc(C23CC4CC(CC(C4)C2)C3)s1	2 µg/mL (≈ 7.92 µM)

System: Pseudomonas aeruginosa
Assay: Antimicrobial activity against Pseudomonas aeruginosa IFO 3448 at 200 ug/8 mm disk after 24 hrs by agar disk diffusion method
Assay type: functional
Details: not given
How it was run: as §1

Compound	growth inhibition (GI)	GI
S=c1sc(C23CC4CC(CC(C4)C2)C3)nn1Cc1ccc(Cl)cc1	inactive	–
O=c1[nH]nc(C23CC4CC(CC(C4)C2)C3)s1	inactive	–
CN1CCN(Cn2nc(C34CC5CC(CC(C5)C3)C4)sc2=S)CC1	inactive	–
O=[N+]([O-])c1ccc(Cn2nc(C34CC5CC(CC(C5)C3)C4)sc2=S)cc1	inactive	–
S=c1sc(C23CC4CC(CC(C4)C2)C3)nn1CN1CCN(c2ccccc2)CC1	inactive	–
S=c1[nH]nc(C23CC4CC(CC(C4)C2)C3)s1	–	20 mm
Fc1ccc(Cn2nc(C34CC5CC(CC(C5)C3)C4)sc2=S)cc1	inactive	–
S=C(Nc1ccc(Cl)cc1)Nc1nnc(C23CC4CC(CC(C4)C2)C3)s1	inactive	–

System: Escherichia coli
Assay: Antimicrobial activity against Escherichia coli IFO 3301 at 200 ug/8 mm disk after 24 hrs by agar disk diffusion method
Assay type: functional
Details: not given
How it was run: as §1

Compound	growth inhibition (GI)	GI
S=c1sc(C23CC4CC(CC(C4)C2)C3)nn1Cc1ccc(Cl)cc1	inactive	–
O=c1[nH]nc(C23CC4CC(CC(C4)C2)C3)s1	inactive	–
CN1CCN(Cn2nc(C34CC5CC(CC(C5)C3)C4)sc2=S)CC1	inactive	–
O=[N+]([O-])c1ccc(Cn2nc(C34CC5CC(CC(C5)C3)C4)sc2=S)cc1	inactive	–
S=c1sc(C23CC4CC(CC(C4)C2)C3)nn1CN1CCN(c2ccccc2)CC1	inactive	–
S=c1[nH]nc(C23CC4CC(CC(C4)C2)C3)s1	–	27 mm
Fc1ccc(Cn2nc(C34CC5CC(CC(C5)C3)C4)sc2=S)cc1	inactive	–
S=C(Nc1ccc(Cl)cc1)Nc1nnc(C23CC4CC(CC(C4)C2)C3)s1	inactive	–

System: Candida albicans
Assay: Antimicrobial activity against Candida albicans IFO 0583 after 48 hrs
Assay type: functional
Details: IFO 0583, 48 h
How it was run: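 MIC by two-fold serial dilution in wells, inoculated with microbial suspensions at 10^6 CFU/mL. Incubation was at 36 °C for 24 h (bacteria) or 48 h (C. albicans). MIC was the lowest concentration fully inhibiting visible growth, read by unaided eye.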

Compound	MIC
Clc1ccccc1C(c1ccccc1)(c1ccccc1)n1ccnc1 [CLOTRIMAZOLE]	2 µg/mL (≈ 5.8 µM)

System: Bacillus subtilis
Assay: Antimicrobial activity against Bacillus subtilis IFO 3007 after 24 hrs
Assay type: functional
Details: IFO 3007, 24 h
How it was run: as §2

Compound	MIC
S=C(Nc1ccc(Cl)cc1)Nc1nnc(C23CC4CC(CC(C4)C2)C3)s1	2 µg/mL (≈ 4.94 µM)

System: Micrococcus luteus
Assay: Antimicrobial activity against Micrococcus luteus IFO 3232 at 200 ug/8 mm disk after 24 hrs by agar disk diffusion method
Assay type: functional
Details: not given
How it was run: as §1

Compound	growth inhibition (GI)	GI
S=c1sc(C23CC4CC(CC(C4)C2)C3)nn1Cc1ccc(Cl)cc1	inactive	–
O=c1[nH]nc(C23CC4CC(CC(C4)C2)C3)s1	inactive	–
CN1CCN(Cn2nc(C34CC5CC(CC(C5)C3)C4)sc2=S)CC1	–	14 mm
O=[N+]([O-])c1ccc(Cn2nc(C34CC5CC(CC(C5)C3)C4)sc2=S)cc1	inactive	–
S=c1sc(C23CC4CC(CC(C4)C2)C3)nn1CN1CCN(c2ccccc2)CC1	inactive	–
S=c1[nH]nc(C23CC4CC(CC(C4)C2)C3)s1	inactive	–
Fc1ccc(Cn2nc(C34CC5CC(CC(C5)C3)C4)sc2=S)cc1	inactive	–
S=C(Nc1ccc(Cl)cc1)Nc1nnc(C23CC4CC(CC(C4)C2)C3)s1	–	12 mm

System: Rattus norvegicus
Assay: Antiinflammatory activity in Sprague-Dawley rat assessed as inhibition of carrageenan-induced paw edema at 5 mg/kg, ip administered 1 hrs before carrageenan challenge relative to untreated control
Assay type: functional
Details: route intraperitoneal

Compound	inhibition in vivo at 5 mg/kg
COc1ccc2c(c1)c(CC(=O)O)c(C)n2C(=O)c1ccc(Cl)cc1 [INDOMETHACIN]	52.8%

System: Candida albicans
Assay: Antimicrobial activity against Candida albicans IFO 0583 at 200 ug/8 mm disk after 48 hrs by agar disk diffusion method
Assay type: functional
Details: not given
How it was run: as §1

Compound	growth inhibition (GI)	GI
S=c1sc(C23CC4CC(CC(C4)C2)C3)nn1Cc1ccc(Cl)cc1	inactive	–
O=c1[nH]nc(C23CC4CC(CC(C4)C2)C3)s1	inactive	–
CN1CCN(Cn2nc(C34CC5CC(CC(C5)C3)C4)sc2=S)CC1	inactive	–
O=[N+]([O-])c1ccc(Cn2nc(C34CC5CC(CC(C5)C3)C4)sc2=S)cc1	inactive	–
S=c1sc(C23CC4CC(CC(C4)C2)C3)nn1CN1CCN(c2ccccc2)CC1	inactive	–
S=c1[nH]nc(C23CC4CC(CC(C4)C2)C3)s1	inactive	–
Fc1ccc(Cn2nc(C34CC5CC(CC(C5)C3)C4)sc2=S)cc1	–	14 mm
S=C(Nc1ccc(Cl)cc1)Nc1nnc(C23CC4CC(CC(C4)C2)C3)s1	inactive	–

System: Bacillus subtilis
Assay: Antimicrobial activity against Bacillus subtilis IFO 3007 at 200 ug/8 mm disk after 24 hrs by agar disk diffusion method
Assay type: functional
Details: not given
How it was run: as §1

Compound	growth inhibition (GI)	GI
S=c1sc(C23CC4CC(CC(C4)C2)C3)nn1Cc1ccc(Cl)cc1	inactive	–
O=c1[nH]nc(C23CC4CC(CC(C4)C2)C3)s1	inactive	–
CN1CCN(Cn2nc(C34CC5CC(CC(C5)C3)C4)sc2=S)CC1	–	14 mm
O=[N+]([O-])c1ccc(Cn2nc(C34CC5CC(CC(C5)C3)C4)sc2=S)cc1	inactive	–
S=c1sc(C23CC4CC(CC(C4)C2)C3)nn1CN1CCN(c2ccccc2)CC1	–	14 mm
S=c1[nH]nc(C23CC4CC(CC(C4)C2)C3)s1	–	13 mm
Fc1ccc(Cn2nc(C34CC5CC(CC(C5)C3)C4)sc2=S)cc1	inactive	–
S=C(Nc1ccc(Cl)cc1)Nc1nnc(C23CC4CC(CC(C4)C2)C3)s1	–	20 mm

System: Escherichia coli
Assay: Antimicrobial activity against Escherichia coli IFO 3301 after 24 hrs
Assay type: functional
Details: IFO 3301, 24 h
How it was run: as §2

Compound	MIC
S=c1[nH]nc(C23CC4CC(CC(C4)C2)C3)s1	0.5 µg/mL (≈ 1.98 µM)

From ChEMBL document CHEMBL1275285, “Synthesis, antimicrobial and anti-inflammatory activities of novel 5-(1-adamantyl)-1,3,4-thiadiazole derivatives” (2010)
